# Numbered stars: 1 amine (or outer) side, 2 acyl side, 3 side chain; on linkers, the order of the positions; unused ones are H or OH. Bridge positions count the residues as written; N and C are the ends. Square brackets hold non-standard residues; d marks the D form. Peptide text beside a SMILES is read from it. Orn(Me) = CN(CCC[C@H](N[*:1])C(=O)[*:2])[*:3]; Ala(cPent) = N[C@@H](CC1CCCC1)C(=O)O; Orn(Pr) = CCCNCCC[C@H](N)C(=O)O; 3Thi = N[C@@H](Cc1ccsc1)C(=O)O; Dab = NCC[C@H](N)C(=O)O
# How the values were obtained:
# [1] = tested on: Rattus norvegicus; assay: Vasoconstriction in Wistar rat assessed as decay in vasopressive duration of action at 0.3 nmol/kg, iv bolus measured over 10 sec interval; format: functional; set-up: unit not given here
# [2] = target: Vasopressin V1a/V2 (Homo sapiens) (UniProt P30518+P37288); assay: Selectivity ratio of EC50 for human vasopressin V2 receptor to EC50 for human vasopressin V1a receptor
# [3] = target: T1, Vasopressin V1a receptor (Homo sapiens, UniProt P37288); assay: Agonist activity at recombinant human vasopressin V1a receptor expressed in HEK293 cells by luciferase reporter gene assay; format: functional, cell-based; conditions: read-out: EC50
# Target sequence in this assay (P37288 whole entry): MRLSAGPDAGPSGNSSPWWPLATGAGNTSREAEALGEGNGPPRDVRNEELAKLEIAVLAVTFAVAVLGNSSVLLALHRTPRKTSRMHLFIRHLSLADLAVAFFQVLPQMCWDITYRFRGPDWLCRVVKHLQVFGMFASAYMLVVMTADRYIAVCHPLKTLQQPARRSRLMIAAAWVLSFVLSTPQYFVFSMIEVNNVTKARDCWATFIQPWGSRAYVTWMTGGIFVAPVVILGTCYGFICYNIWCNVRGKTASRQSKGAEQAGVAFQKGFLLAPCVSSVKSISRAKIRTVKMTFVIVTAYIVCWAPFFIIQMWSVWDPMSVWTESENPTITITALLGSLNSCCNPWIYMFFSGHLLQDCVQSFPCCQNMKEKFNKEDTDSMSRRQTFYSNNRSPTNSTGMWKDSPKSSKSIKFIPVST
# [4] = target: T2, Vasopressin V1b receptor (Homo sapiens, UniProt P47901); assay: Agonist activity at recombinant human vasopressin V1b receptor expressed in Flp-In-293 cells by luciferase reporter gene assay; format: functional, cell-based
# T2 sequence (P47901 whole entry): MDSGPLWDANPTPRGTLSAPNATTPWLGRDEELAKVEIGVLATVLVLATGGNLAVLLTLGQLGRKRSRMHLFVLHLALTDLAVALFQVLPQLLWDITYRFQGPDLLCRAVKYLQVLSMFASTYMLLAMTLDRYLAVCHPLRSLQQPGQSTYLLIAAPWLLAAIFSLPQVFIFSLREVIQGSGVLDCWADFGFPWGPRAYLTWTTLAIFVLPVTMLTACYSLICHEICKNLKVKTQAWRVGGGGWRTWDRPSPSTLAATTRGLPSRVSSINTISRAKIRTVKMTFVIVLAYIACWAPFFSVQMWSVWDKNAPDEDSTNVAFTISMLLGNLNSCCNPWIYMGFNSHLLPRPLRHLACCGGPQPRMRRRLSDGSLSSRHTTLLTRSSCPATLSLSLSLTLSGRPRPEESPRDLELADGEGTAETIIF
# Outline: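 Reporter gene assays in HEK293 cells transiently cotransfected with V1a (human or rat) or human V2 receptor vector plus NFAT-luciferase (V1a) or CRE-luciferase (V2) reporter; V1b in Flp-In-293 stably expressing receptor, OT in CHO-K1 stably expressing receptor, both transiently transfected with NFAT-luciferase. Two days post-transfection, peptides added for 5 h at 37 °C, lysis with luciferin, luminescence read.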
# [5] = target: T3, Vasopressin V2 receptor (Homo sapiens, UniProt P30518); assay: Agonist activity at recombinant human vasopressin V2 receptor expressed in HEK293 cells by luciferase reporter gene assay; format: functional, cell-based
# [6] = target: T4, Oxytocin receptor (Homo sapiens, UniProt P30559); assay: Agonist activity at human OT receptor expressed in CHO-K1 cells by luciferase reporter gene assay; format: functional, cell-based
# T4 sequence (P30559 whole entry): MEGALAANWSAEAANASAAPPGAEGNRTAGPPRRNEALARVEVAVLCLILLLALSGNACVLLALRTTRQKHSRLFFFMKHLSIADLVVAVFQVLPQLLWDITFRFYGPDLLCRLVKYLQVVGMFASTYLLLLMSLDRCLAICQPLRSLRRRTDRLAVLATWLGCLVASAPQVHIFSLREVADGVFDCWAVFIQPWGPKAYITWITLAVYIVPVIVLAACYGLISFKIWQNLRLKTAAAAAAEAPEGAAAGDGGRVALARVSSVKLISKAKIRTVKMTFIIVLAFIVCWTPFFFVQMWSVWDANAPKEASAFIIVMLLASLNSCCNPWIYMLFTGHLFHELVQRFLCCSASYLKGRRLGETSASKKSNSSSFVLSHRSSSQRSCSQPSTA
# [7] = organism: Homo sapiens; assay: Selectivity ratio of EC50 for human vasopressin V1b receptor to EC50 for human vasopressin V1a receptor
# [8] = organism: Homo sapiens; assay: Selectivity ratio of EC50 for human oxytocin receptor to EC50 for human vasopressin V1a receptor
# [9] = target: Vasopressin V1a receptor (Rattus norvegicus, UniProt P30560); assay: Agonist activity at recombinant rat vasopressin V1a receptor expressed in HEK293 cells by luciferase reporter gene assay; format: functional, cell-based; conditions: read-out: EC50
# [10] = target: T5, Oxytocin receptor (Homo sapiens) (UniProt P30559); assay: Partial agonist activity at human OT receptor expressed in CHO-K1 cells by luciferase reporter gene assay; format: functional, cell-based
# T5 sequence (whole entry): T4 sequence (P30559 whole entry)
# Outline: (§1)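 Same luciferase reporter systems (OT in stable CHO-K1, V1b in stable Flp-In-293, each with transient NFAT-luciferase; V1a in HEK293 with NFAT-luciferase, V2 in HEK293 with CRE-luciferase). Peptides added for 5 h at 37 °C two days post-transfection, luminescence read. Partial agonism means efficacy <70%.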
# [11] = target: T1, Vasopressin V1a receptor; assay: Partial agonist activity at recombinant human vasopressin V1a receptor expressed in HEK293 cells by luciferase reporter gene assay; format: functional, cell-based; outline: as §1
# Target sequence in this assay (P37288 whole entry, looked up): as the sequence (P37288 whole entry) above
# [12] = target: T6, Vasopressin V1b receptor (Homo sapiens) (UniProt P47901); assay: Partial agonist activity at recombinant human vasopressin V1b receptor expressed in Flp-In-293 cells by luciferase reporter gene assay; format: functional, cell-based; outline: as §1
# T6 sequence (whole entry): T2 sequence (P47901 whole entry)
# [13] = tested on: Rattus norvegicus; assay: Vasoconstriction in Wistar rat assessed as assessed as decay in vasopressive duration of action at 3 nmol/kg, iv bolus measured over 10 sec interval; format: functional
# Outline: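 Fasted male Wistar rats (206–340 g) under isoflurane, then thiobutabarbital 150 mg/kg ip, ventilated, 37–38 °C, with carotid pressure and jugular dosing. Dibenamine 1.8 mg/rat iv pretreatment. Sequence: iv boluses (0.5 mL/kg) of heparinized vehicle, then two reference doses of 0.1 nmol/kg, then two test doses; one matches the reference diastolic pressure rise. Relative duration = reference decay rate / test decay rate; mean ± SEM.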
# [14] = target: T3, Vasopressin V2 receptor; assay: Partial agonist activity at recombinant human vasopressin V2 receptor expressed in HEK293 cells by luciferase reporter gene assay; format: functional, cell-based; outline: as §1
# Sequence of Vasopressin V1a/V2 (Homo sapiens) (P30518 whole entry, looked up): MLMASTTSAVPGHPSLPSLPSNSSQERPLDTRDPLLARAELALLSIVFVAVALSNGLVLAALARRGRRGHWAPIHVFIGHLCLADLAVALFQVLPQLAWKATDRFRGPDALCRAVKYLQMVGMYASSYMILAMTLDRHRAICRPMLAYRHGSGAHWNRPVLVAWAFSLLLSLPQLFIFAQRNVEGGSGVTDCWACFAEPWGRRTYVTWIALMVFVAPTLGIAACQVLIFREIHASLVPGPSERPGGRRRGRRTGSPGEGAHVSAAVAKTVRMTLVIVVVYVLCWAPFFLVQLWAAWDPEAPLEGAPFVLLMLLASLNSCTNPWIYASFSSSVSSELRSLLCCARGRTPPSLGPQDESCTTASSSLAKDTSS
# Sequence of Vasopressin V1a/V2 (Homo sapiens) (P37288 whole entry, looked up): as the sequence (P37288 whole entry) above
# T3 sequence (P30518 whole entry): as the sequence (P30518 whole entry, looked up) above
# Sequence of Vasopressin V1a receptor (Rattus norvegicus, UniProt P30560) (P30560 whole entry): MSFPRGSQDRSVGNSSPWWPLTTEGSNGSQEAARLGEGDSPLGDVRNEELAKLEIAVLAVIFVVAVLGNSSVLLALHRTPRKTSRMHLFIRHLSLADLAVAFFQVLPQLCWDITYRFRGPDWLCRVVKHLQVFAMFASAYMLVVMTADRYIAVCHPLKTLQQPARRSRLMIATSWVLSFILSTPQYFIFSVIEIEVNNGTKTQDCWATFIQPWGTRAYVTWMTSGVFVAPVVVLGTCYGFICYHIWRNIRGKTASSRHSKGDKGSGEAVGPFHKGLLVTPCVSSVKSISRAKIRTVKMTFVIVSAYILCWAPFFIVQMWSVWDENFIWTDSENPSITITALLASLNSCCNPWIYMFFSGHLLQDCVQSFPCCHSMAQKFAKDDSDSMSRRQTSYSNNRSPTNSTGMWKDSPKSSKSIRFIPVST
SMILES,"EC50 ([4]; flp-in-293, read-out: EC50) [nM]",EC50 ([4]; read-out: pEC50 (converted)) [nM],"EC50 ([5]; hek293, read-out: EC50) [nM]",EC50 ([5]; read-out: pEC50 (converted)) [nM],"EC50 ([6]; cho-k1, read-out: EC50) [nM]",EC50 ([6]; read-out: pEC50 (converted)) [nM],Efficacy [11] [%],Efficacy [12] [%],Time [1],Ratio EC50 [2],EC50 [3] [nM],EC50 ([4]; read-out: EC50) [nM],EC50 ([5]; read-out: EC50) [nM],EC50 ([6]; read-out: EC50) [nM],Ratio EC50 [7],Ratio EC50 [8],EC50 [9] [nM],Efficacy [10] [%],Time [13] [unitless ratio],Efficacy [14] [%]
CC[C@H](C)[C@@H]1NC(=O)[C@H](Cc2ccccc2)NC(=O)[C@@H](N)CSSC[C@@H](C(=O)N2CCC[C@H]2C(=O)N[C@@H](CCCNC)C(=O)NCC(N)=O)NC(=O)[C@H](CC(N)=O)NC(=O)[C@H](CCC(N)=O)NC1=O (H-CFIQNCP[Orn(Me)]G-NH2; disulfide 1-6),,,,,,,,,2.6,500,0.26,74,130,16,280,61,0.29,< 70,,
CCCNCCC[C@H](NC(=O)[C@@H]1CCCN1C(=O)[C@@H]1CSSC[C@H](N)C(=O)N[C@@H](Cc2ccccc2)C(=O)N[C@@H]([C@@H](C)CC)C(=O)N[C@@H](CCC(N)=O)C(=O)N[C@@H](CC(N)=O)C(=O)N1)C(=O)NCC(N)=O (H-CFIQNCP[Orn(Pr)]G-NH2; disulfide 1-6),,,,,,,,,1.9,660,0.21,38,140,32,180,150,0.1,,,
CC[C@H](C)[C@@H]1NC(=O)[C@H](Cc2ccccc2)NC(=O)[C@@H](N)CSSC[C@@H](C(=O)N2CCC[C@H]2C(=O)N[C@@H](CCCNC(C)C)C(=O)NCC(N)=O)NC(=O)[C@H](CC(N)=O)NC(=O)[C@H](CCCC(N)=O)NC1=O [SELEPRESSIN],,,,,,1100,,,1.4,1100,2.4,340,2700,1100,140,450,0.55,< 70,,< 70

# Further lines, with some results ahead:
"EC50 ([4]; flp-in-293, read-out: EC50) [nM]",EC50 ([4]; read-out: pEC50 (converted)) [nM],"EC50 ([5]; hek293, read-out: EC50) [nM]",EC50 ([5]; read-out: pEC50 (converted)) [nM],"EC50 ([6]; cho-k1, read-out: EC50) [nM]",EC50 ([6]; read-out: pEC50 (converted)) [nM],Efficacy [11] [%],Efficacy [12] [%],SMILES,Time [1],Ratio EC50 [2],EC50 [3] [nM],EC50 ([4]; read-out: EC50) [nM],EC50 ([5]; read-out: EC50) [nM],EC50 ([6]; read-out: EC50) [nM],Ratio EC50 [7],Ratio EC50 [8],EC50 [9] [nM],Efficacy [10] [%],Time [13] [unitless ratio],Efficacy [14] [%]
> 10000,> 10000,> 10000,> 10000,> 10000,> 10000,< 70,,CC[C@H](C)[C@@H]1NC(=O)[C@H](Cc2cnc[nH]2)NC(=O)[C@@H](N)CSSC[C@@H](C(=O)N2CCC[C@H]2C(=O)N[C@@H](CCN)C(=O)NCC(N)=O)NC(=O)[C@H](CC(N)=O)NC(=O)[C@H](CCC(N)=O)NC1=O (H-CHIQNCP[Dab]G-NH2; disulfide 1-6),,> 19,510,,,,> 19,> 19,,,,
,,,,,,,< 70,CC[C@H](C)[C@@H]1NC(=O)[C@H](Cc2ccsc2)NC(=O)[C@@H](N)CSSC[C@@H](C(=O)N2CCC[C@H]2C(=O)N[C@@H](CCN)C(=O)NCC(N)=O)NC(=O)[C@H](CC(N)=O)NC(=O)[C@H](CCC(N)=O)NC1=O (H-C[3Thi]IQNCP[Dab]G-NH2; disulfide 1-6),,320,0.61,50,200,30,81,49,,< 70,,
,,,,> 10000,> 10000,,,CC[C@H](C)[C@@H]1NC(=O)[C@H](CC2CCCC2)NC(=O)[C@@H](N)CSSC[C@@H](C(=O)N2CCC[C@H]2C(=O)N[C@@H](CCN)C(=O)NCC(N)=O)NC(=O)[C@H](CC(N)=O)NC(=O)[C@H](CCC(N)=O)NC1=O (H-C[Ala(cPent)]IQNCP[Dab]G-NH2; disulfide 1-6),,1500,0.8,20,1200,,25,> 12000,4.2,,2.3,
